# Compound activity: PubChem, Sanford-Burnham Center for Chemical Genomics
# CendR NRP1 mod = alters CendR peptide binding to human NRP-1; O14786; FAM-RPARPAR peptide binding to NRP-1, fluorescence polarization; inhibition, % at 25 µM; 360,000 compounds, 0.85% hits; AID 602438;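 active means inhibition or corrected inhibition above about 18%, plus a signal ratio from 0.5 to 1.5, limit read from the data, passing the limit was not always enough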
# SENP8 block-1 = blocks human SENP8 cleavage of Nedd8 substrate | AID 602440 | inhibition, % at 20 µM | recombinant SENP8, Nedd8 substrate fluorescence | 360,000 compounds, 0.64% hits | Q96LD8; in the data active means inhibition mostly above about 40%, no sharp cut-off; inactive means mostly below about 27%
# Target sequence (Q96LD8 whole entry, looked up): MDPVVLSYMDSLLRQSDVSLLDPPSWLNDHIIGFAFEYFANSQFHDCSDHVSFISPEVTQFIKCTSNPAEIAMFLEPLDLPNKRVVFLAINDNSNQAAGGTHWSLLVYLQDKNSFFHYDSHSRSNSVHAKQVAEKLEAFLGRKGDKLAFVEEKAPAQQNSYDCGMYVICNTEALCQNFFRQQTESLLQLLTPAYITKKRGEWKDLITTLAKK
# SENP8 block-2 = SENP8 protease inhibition | purified SENP8, Z-RLRGG-aminoluciferin cleavage, luminescence | 330,000 compounds, 1.2% hits | AID 2540 | inhibition, % at 10 µM; in the data active means inhibition above about 50%
# SENP6 block = inhibitors of human SENP6 protease. Q9GZR1. Recombinant SENP6 catalytic domain, aminoluciferin luminescence. inhibition, % at 10 µM. 330,000 compounds, 1.8% hits. AID 2599;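 active means inhibition above about 50% at the single tested dose, limit read from the data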;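 further: plate controls were DMSO wells with enzyme for no effect and DMSO wells lacking enzyme for full effect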
# SENP7 inh = blocks the human protease SENP7. Q9BQF6. recombinant SENP7, Z-RLRGG-aminoluciferin luminescence, 40 min. inhibition, % at 5 µM. 330,000 compounds, 1.5% hits;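 active means inhibition above about 50% at the single test dose, limit read from the data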;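 further: plate controls were DMSO with enzyme for no effect and no enzyme buffer wells for full effect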
# Target sequence (Q9BQF6 706-1050 limits assumed): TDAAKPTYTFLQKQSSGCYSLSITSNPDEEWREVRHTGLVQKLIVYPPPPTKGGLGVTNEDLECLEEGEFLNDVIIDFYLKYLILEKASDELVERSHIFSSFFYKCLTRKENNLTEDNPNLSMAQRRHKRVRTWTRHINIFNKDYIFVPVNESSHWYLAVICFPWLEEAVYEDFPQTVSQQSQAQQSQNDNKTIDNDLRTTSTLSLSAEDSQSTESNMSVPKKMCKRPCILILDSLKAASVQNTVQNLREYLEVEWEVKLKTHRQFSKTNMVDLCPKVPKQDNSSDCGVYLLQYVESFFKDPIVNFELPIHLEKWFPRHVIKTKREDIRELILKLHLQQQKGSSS
# SENP1 FRET inh = inhibitors of human SENP1 SUMO protease catalytic domain | Q9P0U3 | recombinant SENP1 catalytic domain, CyPet-SUMO1-YPet FRET cleavage | inhibition, % at 10 µM | 360,000 compounds, 0.21% hits | AID 624204;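 active means inhibition at least 30% at 10 µM, raw YFP signal under a set limit, fluorescence ratio 0.5 to 1.5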;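 further: 0% = enzyme with DMSO and 100% = no enzyme wells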
#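 Test system: hSENP1 catalytic domain, recombinant; Amount: 20 pM final SENP1 enzyme; Medium: Tris pH 8 buffer plus EDTA, NaCl, BME, BSA, NP40, catalase; Schedule: 50 min enzyme reaction, room temperature, light-protected; Technique: FRET fluorescence in CFP and YFP emission channels; Controls: no-enzyme wells low, DMSO-plus-enzyme wells high control.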
# The depositor's hits bear a star; i = inactive; x = no result shown. A selection: hits, their analogues and other compounds. The true share with any hit is near 3.3%.
SMILES,CendR NRP1 mod,SENP8 block-1,SENP8 block-2,SENP6 block,SENP7 inh,SENP1 FRET inh
O=C(Nc1ccc(N2CCCC2)cc1)c1cc(Cl)ccc1Cl,-20.6,-0.5,-18.7,-13.6,-3.9,-1.5
COc1ccccc1OCC(=O)Nc1ccncc1,6.7,12.4,-6.2,-4.2,-4.1,-2.9
CC1(C)CNC(=O)c2sc(NC(=O)c3ccccc3)nc2C1,5.3,6.4,-6.4,3.8,-6.0,-0.7
COc1cccc(/C=N/NC(=O)c2cnn(-c3ccccc3)c2N)c1,-3.2,-17.4,71.4*,83.4*,80.9*,0.8
O=C(c1ccc(S(=O)(=O)Cc2ccccc2Cl)c([N+](=O)[O-])c1)N1CCOCC1,17.3*,16.1,-0.8,2.8,5.5,-0.4
O=C1CCCC2=C1C(c1ccncc1)Nc1ccccc1N2 (stereo unspecified),0.0,-30.6,-5.1,-14.9,5.3,1.1
Cc1c(N)cccc1[N+](=O)[O-],12.6,0.3,4.7,4.1,7.3,-1.7
Cc1cccc(C)c1N1C(=O)c2ccccc2NC(=O)C1C(=O)Nc1ccc(N2CCOCC2)cc1 (stereo unspecified),-2.4,-41.2,x,x,x,4.4
COC1C=CC=C(C)C(=O)NC2=CC(=O)C(N)=C(CC(C)CC(OC)C(O)C(C)C=C(C)C1OC(N)=O)C2=O (stereo unspecified),14.4,57.2*,x,x,x,0.8
CCCn1c(SCC(=O)Nc2nnc(-c3ccccc3)s2)nnc1-c1ccccn1,26.7*,-26.6,0.4,12.6,9.8,0.3
Clc1ccc(N=c2ssnc2Cl)nc1,-4.6,37.2,9.3,40.5,11.4,31.8*
Cc1ccc(NC(=O)CSc2nnnn2C2CCCC2)cc1S(=O)(=O)N1CCOCC1,5.7,6.6,-4.4,-0.8,5.6,1.4
O=[N+]([O-])c1ccc(O)c(/C=N/Nc2ccc(Cl)nn2)c1,6.5,20.1,27.3,54.4*,-7.4,5.4
Cc1ccc(F)cc1N=Cc1c(O)c2ccccc2oc1=O,-13.5,-84.6,-5.8,-4.6,-10.9,-3.8
CCOC1=C2CN(S(=O)(=O)c3ccc(C)cc3)C(c3ccc(C)cc3)CC2N(S(=O)(=O)c2ccc(C)cc2)C(c2ccccc2)C1 (stereo unspecified),-4.6,17.1,x,x,x,-0.1
COc1ccc(/C=C2\SC(=S)N(CC(=O)OCC(=O)Nc3ccc(C)cc3Cl)C2=O)cc1,33.5*,10.3,-5.4,-17.2,-3.1,-34.3
CCN(CC)c1nc(C=Cc2ccc(N(C)C)cc2)c2nccnc2n1,102.2,-16.5,x,x,x,32.7
CCN(CC)c1ccc(N)cc1,-72.9,5.9,1.9,-2.2,6.0,54.2*
O=C1Nc2ccccc2N(C(=O)c2ccc3ccccc3c2)C1c1nc2ccccc2[nH]1 (stereo unspecified),3.2,-140.1,x,x,x,-30.1
CCN(CC)C(=O)Cn1cc(C(=O)C(=O)Nc2ccc3c(c2)OCO3)c2ccccc21,-26.8,18.8,x,x,x,0.3
COc1ccc(C(CNc2ccc(S(=O)(=O)N3CCCC3)cc2[N+](=O)[O-])N2CCCC2)cc1 (stereo unspecified),25.6*,14.5,9.2,19.1,-2.0,7.6
COc1ccccc1N(C(=O)c1ccco1)C(C(=O)NC1CCCCC1)c1cc(OC)c(OC)c(OC)c1 (stereo unspecified),26.5*,3.2,-3.7,-7.6,-3.5,10.6
CC(C)(C)CC(C)(C)SSc1n[nH]c(=S)s1,8.5,0.9,x,x,x,1.2
Cn1c(=O)c(-[n+]2ccccc2)c([O-])c2ccccc21,3.1,-68.0,-5.4,-9.6,4.5,1.7
O=C1NC(C2CC3C=CC2C3)Nc2ccccc21 (stereo unspecified),-6.5,-460.7,x,x,x,-1.5
SMILES,CendR NRP1 mod,SENP8 block-1,SENP8 block-2,SENP6 block,SENP7 inh,SENP1 FRET inh
COc1ccc(S(=O)(=O)N2CCCCC2c2cc(C(=O)Nc3ccc(F)c(Cl)c3)no2)cc1 (stereo unspecified),-9.0,13.3,x,x,x,-0.8
CCOc1ccc(CCNC(=O)C2(c3ccccc3)CC2)cc1OCC,19.5*,6.8,1.6,-8.1,10.5,2.5
CCN(C(=O)C(C)N1C(=O)/C(=C/c2ccco2)SC1=S)C1CCS(=O)(=O)C1 (stereo unspecified),-40.3,48.0*,10.9,13.9,1.0,-8.1
Cc1cc(NC(=O)CN(C)CC(=O)Nc2ccc(Cl)cc2)no1,18.6*,12.3,-4.7,-17.4,-0.8,0.1
COc1cc2oc(=O)ccc2cc1-c1c(OC)ccc2ccc(=O)oc12,2.9,-179.9,-14.7,-10.5,-3.1,0.7
CCN1C[C@@H]2[C@@H]3C(=O)N(Cc4ccccc4)C(=O)[C@@H]3[C@](CC)(C1=O)N2C(=O)c1ccc(C(C)(C)C)cc1,26.0*,-9.4,x,x,x,0.2
CC(C)CNC(=O)C1(C)CCCN1C(=O)CCc1cccs1 (stereo unspecified),-12.4,18.8,x,x,x,1.4
O=C(c1ccccc1)c1ccc(-c2ccc(O)cc2)cc1,2.6,-30.5,51.0*,50.4*,6.8,2.4
Cc1ccc(-c2nc(-c3ccccn3)no2)cc1Cl,-3.6,-15.6,96.4*,95.1*,99.2*,2.0
CCN(CC)CCn1c(NCc2ccco2)nc2ccccc21,7.2,5.8,-3.8,3.8,3.4,-3.4
CC(=O)OC[C@@H]1CN(Cc2cccc(C(F)(F)F)c2)C[C@H](n2cnc3c(NCc4ccco4)ncnc32)O1,40.3*,10.8,x,x,x,-0.9
Nc1ccn([C@@H]2O[C@H](C(=O)NCC(F)(F)F)[C@@H](O)[C@H]2O)c(=O)n1,-9.0,3.4,x,x,x,0.3
C#CCOCCOCCOCCNc1nc(N2CCN(C(=O)[C@H]([C@@H](C)O)n3cc(CCCCN)nn3)CC2)nc(N2CCN(C(=O)[C@H](Cc3ccc(O)cc3)n3cc(CCO)nn3)CC2)n1,22.2*,15.2,-0.9,-6.1,2.5,2.5
Cc1[nH]c2ccccc2c1N=Nc1ccc(F)cc1,-0.4,46.9*,-8.1,15.3,-6.1,4.1
CCN1C(=O)C(=CC=CN(C)c2ccccc2)SC1=S,-214.1,62.5*,x,x,x,-31.4
Cc1cc(C(=O)Nc2ccon2)c(C)o1,-3.3,0.9,-10.2,-39.4,-9.1,-6.8
CC(=O)N/N=C/c1cc(C(C)(C)C)cc(/C=N/NC(C)=O)c1O,35.0*,-5.8,x,x,x,-22.5
CCNC(=S)N/N=C/c1ccc(C(=O)O)cc1,-0.1,9.2,12.5,15.9,43.9,1.3
O=S1(=O)N[C@H](Cc2ccccc2)COc2cc(N3CCN(Cc4ccccc4F)CC3)ccc21,0.6,-1.4,x,x,x,-1.6
O=C(NCCCn1ccnc1)c1sc2cc([N+](=O)[O-])ccc2c1Cl,-1.8,-1.3,x,x,x,2.3
